Test results published in ChEMBL document CHEMBL4715860 (J Med Chem, 2020).
Calls of active or inactive are those of the source. The rule behind the calls is not given here.

Legend:
[1] = target: T1, Phosphatidylinositol 4,5-bisphosphate 3-kinase catalytic subunit delta isoform (Homo sapiens, UniProt O00329); test: Binding affinity to wild-type human partial length PIK3CD (R108 to Q1044 residues) expressed in HEK293 cells measured after 1 hr by Kinomescan method; assay type: cell-based
T1 sequence (O00329 whole entry): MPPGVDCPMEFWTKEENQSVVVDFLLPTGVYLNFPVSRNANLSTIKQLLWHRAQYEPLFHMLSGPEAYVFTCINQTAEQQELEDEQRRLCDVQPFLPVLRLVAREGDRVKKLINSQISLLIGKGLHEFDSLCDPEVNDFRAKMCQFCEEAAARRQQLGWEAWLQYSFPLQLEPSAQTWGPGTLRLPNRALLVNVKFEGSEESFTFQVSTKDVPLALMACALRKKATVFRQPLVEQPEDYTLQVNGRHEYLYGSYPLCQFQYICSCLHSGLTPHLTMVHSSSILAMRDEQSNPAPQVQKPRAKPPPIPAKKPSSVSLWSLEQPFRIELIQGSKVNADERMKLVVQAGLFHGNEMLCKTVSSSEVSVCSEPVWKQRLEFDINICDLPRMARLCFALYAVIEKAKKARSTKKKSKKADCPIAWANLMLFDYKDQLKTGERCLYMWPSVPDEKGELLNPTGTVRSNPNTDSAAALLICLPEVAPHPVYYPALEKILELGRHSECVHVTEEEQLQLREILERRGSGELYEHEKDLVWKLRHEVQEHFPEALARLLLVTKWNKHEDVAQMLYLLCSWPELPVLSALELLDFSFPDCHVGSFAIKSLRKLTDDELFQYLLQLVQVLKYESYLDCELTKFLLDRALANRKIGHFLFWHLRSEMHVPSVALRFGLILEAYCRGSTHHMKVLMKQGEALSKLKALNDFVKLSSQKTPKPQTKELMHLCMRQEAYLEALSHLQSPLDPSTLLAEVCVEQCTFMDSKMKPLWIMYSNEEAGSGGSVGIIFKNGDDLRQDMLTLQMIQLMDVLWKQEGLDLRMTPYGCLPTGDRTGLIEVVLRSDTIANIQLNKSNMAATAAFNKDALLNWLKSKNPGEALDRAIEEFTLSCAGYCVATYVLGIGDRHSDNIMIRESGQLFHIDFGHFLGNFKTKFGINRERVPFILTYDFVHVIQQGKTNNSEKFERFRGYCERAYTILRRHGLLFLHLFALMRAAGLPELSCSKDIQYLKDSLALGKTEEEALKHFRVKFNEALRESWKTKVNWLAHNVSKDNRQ
Outline: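 Compound given as an 11-point threefold series from 30 μM, in technical duplicate. Kd from a Hill fit with slope fixed at −1.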

[2] = Toxicity in Tsc1-GFAP knockout Balb/c mouse assessed as change in body weight at 50 mg/kg, po bid; assay type: organism-based; conditions: in vivo
Outline: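 Tsc1GFAPCKO mice dosed orally from P21 at 10, 25, 50 mg/kg or 50 mg/kg bid. Body weight tracked during the survival study; mean ± SEM.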

[3] = tested on: Rattus norvegicus; test: In vivo inhibition of PI3Kalpha Sprague-Dawley rat assessed as increase in plasma glucose concentration at 5 mg/kg, po measured after 8 hrs by glucoseoxidase-peroxide coupled colorimetric assay; assay type: functional, organism-based
Outline: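 Male Sprague Dawley rats dosed orally at 5 mg/kg; plasma insulin and glucose followed over time against vehicle, n = 3, mean ± SEM.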

[4] = Cmax in C57BL/6J mouse plasma at 25 mg/kg, po administered as single dose by mass spectrometry based UHPLC analysis; assay type: ADME, organism-based; set-up: route oral, dose 25 mg/kg
Outline: (§1)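 One oral dose of 25 mg/kg to female C57BL/6J mice. Plasma and brain concentrations followed over time, n = 3 per time point (mean).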

[5] = Toxicity in Tsc1-GFAP knockout Balb/c mouse assessed as change in body weight at 10 to 50 mg/kg, po administered as single dose; assay type: organism-based; conditions: in vivo, dose 10-50 mg/kg
[6] = Intrinsic clearance in Beagle dog hepatocytes assessed per million cells at 5 uM incubated for 3 hrs by LC-MS analysis; assay type: ADME, cell-based, Canis lupus familiaris, Hepatocyte; conditions: read-out: CLH
Outline: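 Cryopreserved Beagle dog hepatocytes in suspension with compound at 5 μM (final, from 10 mM DMSO stock). Sampled at 0, 15, 60, 90 and 180 min, ACN-precipitated and analysed by LC-MS. Duplicates; 7-ethoxycoumarin as positive control, hepatocyte-free medium as negative control. CLint given per 10^6 cells, mean ± SEM (n = 2).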

[7] = Tmax in C57BL/6J mouse plasma at 25 mg/kg, po administered as single dose by mass spectrometry based UHPLC analysis; assay type: ADME, organism-based
Outline: (§2)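 Female C57BL/6J mice given a single oral dose of 25 mg/kg. Plasma and brain levels followed over time (n = 3 per time point, mean). Tmax is the time of maximal concentration.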

[8] = Cmax in C57BL/6J mouse brain at 10 mg/kg, po administered once a day for 4 consecutive days by mass spectrometry based UHPLC analysis; assay type: ADME, organism-based; set-up: route oral, dose 10 mg/kg, time 4 day
Outline: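 Female C57BL/6J mice given 10 mg/kg p.o. in 20% Captisol once daily for 4 consecutive days. Plasma and brain sampled after the final dose on day 4, n = 3 per time point.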

[9] = Cmax in C57BL/6J mouse brain at 10 mg/kg, po administered as single dose by mass spectrometry based UHPLC analysis; assay type: ADME, organism-based; set-up: route oral, dose 10 mg/kg
Outline: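 Female C57BL/6J mice, one oral dose of 10 mg/kg in 20% Captisol; plasma and brain levels over time, n = 3 per time point (mean).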

[10] = tested on: Mus musculus; test: Protection against Tsc1-GFAP knockout induced mortality in Balb/c mouse assessed as increase in survival rate at 50 mg/kg, po administered twice daily; assay type: functional, organism-based
Outline: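 Tsc1GFAPCKO mice (conditional Tsc1 inactivation mainly in glia) dosed orally starting at P21, at 10 mg/kg or 50 mg/kg bid (n = 10 and 7). Survival recorded to P90, with censoring at P90. Compared with vehicle and everolimus by log-rank test.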

[11] = Tmax in C57BL/6J mouse brain at 25 mg/kg, po administered as single dose by mass spectrometry based UHPLC analysis; assay type: ADME, organism-based; outline: as §2
[12] = Metabolic stability in Sprague-Dawley rat hepatocytes assessed as parent compound remaining at 5 uM incubated for 3 hrs by LC-MS analysis; assay type: ADME, cell-based, Hepatocyte; conditions: read-out: Stabilty
Outline: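 Cryopreserved primary hepatocytes in suspension (CD-1 mouse, Sprague-Dawley rat, Beagle dog, human). Compound diluted from 10 mM DMSO stock to 5 μM final. Sampled at 0, 15, 60, 90 and 180 min, protein precipitated with ACN plus internal standard, supernatant analysed by LC−MS. Run in duplicate. 7-ethoxycoumarin as positive control. Hepatocyte-free medium incubations as negative control.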

[13] = AUC (0 to 8 hrs) in C57BL/6J mouse brain at 25 mg/kg, po administered as single dose by mass spectrometry based UHPLC analysis; assay type: ADME, organism-based; set-up: time < 8 hr, route oral, dose 25 mg/kg; outline: as §1
[14] = tested on: Mus musculus; test: In vivo inhibition of PI3Kalpha in C57BL/6J mouse assessed as increase in plasma glucose concentration at 25 mg/kg, po measured after 8 hrs by glucoseoxidase-peroxide coupled colorimetric assay; assay type: functional, organism-based
Outline: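 Female C57BL/6J mice given one oral dose (25 mg/kg); plasma insulin and glucose monitored over time, mean ± SEM.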

Kd [1] | Cmax [4] | hepatocyte CLint at 5 µM [6] | Tmax [7] | Cmax [8] | Cmax [9] | Tmax [11] | remaining at 3 h, 5 µM [12] | AUC(0-t) at 8 h [13] | Compound | Activity [2] | inhibition [3] | Activity [5] | Activity [10] | inhibition [14]
2450 nM |  |  |  |  |  |  |  |  | C[C@@H]1COCCN1c1nc(-c2cnc(N)cc2C(F)F)nc(N2CCOCC2(C)C)n1 |  |  |  |  | 
3500 nM | 1830 ng/mL | 1.8 µL/min/1e6 cells | 12 min | 1320 ng/mL | 1420 ng/mL | 30 min | 42.3% | 17100 ng·h/mL | C[C@@H]1COCCN1c1nc(-c2cnc(N)cc2C(F)F)nc(N2[C@H](C)COC[C@@H]2C)n1 | Non-Toxic | inactive | Non-Toxic | Active | inactive
